Laboratory results reported in ChEMBL document CHEMBL1909537, “1-Aryl-5-(1H-pyrrol-1-yl)-1H-pyrazole-3-carboxamide: an effective scaffold for the design of either CB1 or CB2 receptor ligands” (Eur J Med Chem, 2011).
Calls of active or inactive are those of the source. No cut-off for these calls is given here.

How the values were obtained:
Homo sapiens [1] = species: Homo sapiens; assay: Selectivity index, ratio of Ki for recombinant human CB2 receptor to Ki for recombinant human CB1 receptor
Outline: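 Index computed as Ki(CB2)/Ki(CB1). Each Ki comes from [3H]-CP-55,940 displacement on transfected HEK membranes (0.14 nM radioligand for CB1, 0.084 nM for CB2) via Cheng-Prusoff.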

Cannabinoid receptor 2 = Cannabinoid receptor 2 (Homo sapiens, UniProt P34972); assay: Displacement of [3H]CP-55,940 from recombinant human CB2 receptor expressed in HEK cells; type: cell-based, HEK293
Outline: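 Competition binding on membranes of HEK cells transfected with human CB2, using [3H]-CP-55,940 at 0.084 nM (radioligand Kd 0.31 nM). Displacement curves give IC50, converted to Ki by the Cheng-Prusoff equation. Reference ligands run in parallel.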

Homo sapiens [2] = species: Homo sapiens; assay: Selectivity index, ratio of Ki for recombinant human CB1 receptor to Ki for recombinant human CB2 receptor
Outline: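 Index computed as Ki(CB1)/Ki(CB2). Each Ki comes from [3H]-CP-55,940 displacement on transfected HEK membranes (0.14 nM radioligand for CB1, 0.084 nM for CB2) via Cheng-Prusoff.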

Cannabinoid receptor 1 = Cannabinoid receptor 1 (Homo sapiens, UniProt P21554); assay: Displacement of [3H]CP-55,940 from recombinant human CB1 receptor expressed in HEK cells; type: cell-based, HEK293
Outline: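 Competition binding on membranes of HEK cells transfected with human CB1, using [3H]-CP-55,940 at 0.14 nM (radioligand Kd 0.18 nM). Displacement curves give IC50, converted to Ki by the Cheng-Prusoff equation. Reference ligands run in parallel.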

Rattus norvegicus [3] = assay: Reduction in food intake in Wistar rat at 2 mg/kg, ip administered 30 mins before lights off measured 6 hrs after lights off relative to vehicle-treated control; type: functional, organism-based; parameters: dose 2 mg/kg
Outline: (§1)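 Wistar rats had free access to 1% w/v sucrose solution, water and regular chow. On test day they were split into groups of n = 15, matched on body weight and on sucrose and food intake over the prior 3 days. Drug was suspended in saline with 0.05% v/v Tween 80 and given ip at 0, 1 or 2 mg/kg (3 mL/kg), 30 min before lights off. Data were analysed by ANOVA with Newman-Keuls test.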

Rattus norvegicus [4] = assay: Reduction in water intake in Wistar rat at 2 mg/kg, ip administered 30 mins before lights off measured 6 hrs after lights off relative to vehicle-treated control; type: functional, organism-based; parameters: dose 2 mg/kg; outline: as §1
Rattus norvegicus [5] = assay: Reduction in sucrose intake in Wistar rat at 2 mg/kg, ip administered 30 mins before lights off measured 6 hrs after lights off relative to vehicle-treated control; type: functional; parameters: scale not given: the % may be the effect or the level left; conditions: route intraperitoneal; outline: as §1

Cannabinoid receptor 2, sequence (P34972 whole entry): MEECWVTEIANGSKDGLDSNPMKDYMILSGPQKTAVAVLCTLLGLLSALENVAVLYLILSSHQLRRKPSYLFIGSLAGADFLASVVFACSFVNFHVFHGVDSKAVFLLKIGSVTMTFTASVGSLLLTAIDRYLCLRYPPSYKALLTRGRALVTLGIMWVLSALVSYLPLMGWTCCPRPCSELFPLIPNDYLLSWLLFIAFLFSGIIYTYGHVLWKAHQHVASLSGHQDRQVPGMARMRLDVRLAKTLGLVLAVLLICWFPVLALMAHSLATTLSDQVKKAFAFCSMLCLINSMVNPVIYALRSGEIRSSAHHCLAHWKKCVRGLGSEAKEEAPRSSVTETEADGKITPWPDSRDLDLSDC
Cannabinoid receptor 1, sequence (P21554 whole entry): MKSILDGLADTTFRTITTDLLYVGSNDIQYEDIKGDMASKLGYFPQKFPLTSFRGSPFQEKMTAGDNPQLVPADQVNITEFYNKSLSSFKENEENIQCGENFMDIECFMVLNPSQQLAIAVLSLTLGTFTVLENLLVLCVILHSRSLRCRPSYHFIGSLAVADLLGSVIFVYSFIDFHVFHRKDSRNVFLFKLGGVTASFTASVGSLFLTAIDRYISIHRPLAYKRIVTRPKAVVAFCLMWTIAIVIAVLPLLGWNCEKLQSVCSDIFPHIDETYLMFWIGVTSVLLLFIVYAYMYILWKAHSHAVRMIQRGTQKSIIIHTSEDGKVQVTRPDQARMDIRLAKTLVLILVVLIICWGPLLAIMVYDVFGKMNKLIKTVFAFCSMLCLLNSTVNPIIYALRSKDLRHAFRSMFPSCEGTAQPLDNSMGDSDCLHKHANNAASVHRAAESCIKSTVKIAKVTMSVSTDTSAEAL

| Structure (SMILES) | Ratio Ki (Homo sapiens [1]) | Ki (Cannabinoid receptor 2) | Ratio Ki (Homo sapiens [2]) | Ki (Cannabinoid receptor 1) | Activity (Rattus norvegicus [3]) | Activity (Rattus norvegicus [4]) | Activity (Rattus norvegicus [5]) |
| --- | --- | --- | --- | --- | --- | --- | --- |
| CCc1c(C(=O)NC2CCCCC2)nn(-c2ccc(Cl)c(Cl)c2)c1-n1c(C)ccc1C | 0.035 | 1.7 nM | 28.2 | 48 nM |  |  |  |
| Cc1c(C(=O)NC2CCCCC2)nn(-c2ccc(Cl)cc2Cl)c1-n1cccc1Cl | 2.4 | 18.3 nM | 0.4 | 7.7 nM |  |  |  |
| Cc1c(C(=O)NCc2ccc(Cl)c(Cl)c2)nn(-c2ccc(Cl)c(Cl)c2)c1-n1c(Cl)ccc1Cl | 2.9 | 162 nM | 0.34 | 55.6 nM |  |  |  |
| CCc1c(C(=O)NCc2ccc(Cl)c(Cl)c2)nn(-c2ccc(Cl)c(Cl)c2)c1-n1cccc1 | 0.065 | 29.6 nM | 15.3 | 454 nM |  |  |  |
| CCc1c(C(=O)NCc2ccc(Cl)c(Cl)c2)nn(-c2ccc(Cl)c(Cl)c2)c1-n1c(C)ccc1C | 0.118 | 114 nM | 8.49 | 966 nM |  |  |  |
| CCc1c(C(=O)NC2CCCCC2)nn(-c2ccc(Cl)cc2Cl)c1-n1cccc1 | 5.3 | 15.8 nM | 0.19 | 3 nM |  |  |  |
| Cc1c(C(=O)NCc2ccc(Cl)c(Cl)c2)nn(-c2ccc(Cl)c(Cl)c2)c1-n1cccc1Cl | 0.73 | 53.9 nM | 1.38 | 74.1 nM |  |  |  |
| Cc1c(C(=O)NC2CCCCC2)nn(-c2ccc(Cl)c(Cl)c2)c1-n1cccc1Cl | 0.11 | 0.9 nM | 9.56 | 8.6 nM |  |  |  |
| Cc1c(C(=O)NC2CCCCC2)nn(-c2ccc(Cl)cc2Cl)c1-n1cc2c(c1)CCCC2 | 164 | 376 nM | 0.006 | 2.3 nM | inactive | inactive | 25% |
| CCc1c(C(=O)NC2CCCCC2)nn(-c2ccc(Cl)cc2Cl)c1-n1c(C)ccc1C | 112 | 754 nM | 0.009 | 6.7 nM |  |  |  |
| Cc1c(C(=O)NC2CCCCC2)nn(-c2ccc(Cl)c(Cl)c2)c1-n1c(Cl)ccc1Cl | 0.23 | 1.3 nM | 4.31 | 5.6 nM |  |  |  |
| Cc1c(C(=O)NCc2ccc(Cl)c(Cl)c2)nn(-c2ccc(Cl)cc2Cl)c1-n1c(Cl)ccc1Cl | 2 | 135 nM | 0.49 | 66.1 nM |  |  |  |
| Cc1c(C(=O)NC2CCCCC2)nn(-c2ccc(Cl)cc2Cl)c1-n1c(Cl)ccc1Cl | 2 | 19.1 nM | 0.49 | 9.4 nM |  |  |  |
| Cc1c(C(=O)NCc2ccc(Cl)c(Cl)c2)nn(-c2ccc(Cl)cc2Cl)c1-n1cccc1Cl | 3.9 | 98.5 nM | 0.26 | 25.2 nM |  |  |  |
| CCc1ccc(CC)n1-c1c(C)c(C(=O)NCc2ccc(Cl)c(Cl)c2)nn1-c1ccc(Cl)c(Cl)c1 |  | > 10000 nM |  | > 10000 nM |  |  |  |
| CCc1c(C(=O)NC2CCCCC2)nn(-c2ccc(Cl)c(Cl)c2)c1-n1cccc1 | 0.033 | 0.51 nM | 30 | 15.3 nM |  |  |  |
| Cc1c(C(=O)NCc2ccc(Cl)c(Cl)c2)nn(-c2ccc(Cl)cc2Cl)c1-n1cc2c(c1)CCCC2 | 1.6 | 72.9 nM | 0.63 | 45.9 nM |  |  |  |
| CCc1c(C(=O)NCc2ccc(Cl)c(Cl)c2)nn(-c2ccc(Cl)cc2Cl)c1-n1c(C)ccc1C | 1.06 | 53.1 nM | 0.94 | 56.1 nM |  |  |  |
| CCc1c(C(=O)NCc2ccc(Cl)c(Cl)c2)nn(-c2ccc(Cl)cc2Cl)c1-n1cccc1 | 9.3 | 455 nM | 0.11 | 48.7 nM |  |  |  |
| CCc1ccc(CC)n1-c1c(C)c(C(=O)NC2CCCCC2)nn1-c1ccc(Cl)c(Cl)c1 | 3 | 410 nM | 0.33 | 136 nM |  |  |  |
